Reference: PMC6606825 (Journal of Ginseng Research, 2018)

Assay: Pharmacokinetics of CK and its metabolite 20
Format: in vivo, healthy Chinese volunteers
Details: mean (SD)
How it was run: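 Healthy adults given one oral tablet dose fasting (overnight, or 10 h in a crossover food-effect arm); 30 subjects from the 100/200/400 mg groups were pooled with 24 from 200 mg fasting periods. Plasma was stored at −70°C, extracted with MTBE plus internal standards and assayed by LC-MS/MS. Cmax was observed and AUClast calculated by linear trapezoid, each divided by dose. The metabolite/parent ratio was also calculated. Genotyping used Sequenom MassARRAY, and log-transformed values were compared by one-way ANOVA.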

[1] = ABCG2 rs3114018 AA (first line)
[2] = ABCG2 rs3114018 AA (third line)

Ratio 20(S)-PPD/CK Cmax/D (ABCG2 rs2725248 CC): 0.74 (0.83) %
20(S)-PPD AUClast/D [1]: 0.91 (0.71)
20(S)-PPD Cmax/D [1]: 0.03 (0.02)
Ratio 20(S)-PPD/CK AUClast/D [1]: 4.78 (4.26) %
Ratio 20(S)-PPD/CK Cmax/D [1]: 0.96 (0.87) %
20(S)-PPD AUClast/D [2]: 0.88 (0.92)
20(S)-PPD Cmax/D [2]: 0.03 (0.03)
Ratio 20(S)-PPD/CK AUClast/D [2]: 5.73 (8.96) %
Ratio 20(S)-PPD/CK Cmax/D [2]: 1.25 (1.73) %
20(S)-PPD AUClast/D (ABCG2 rs3114018 CA): 0.80 (0.73)
20(S)-PPD Cmax/D (ABCG2 rs3114018 CA): 0.03 (0.03)
Ratio 20(S)-PPD/CK AUClast/D (ABCG2 rs3114018 CA): 3.46 (4.62) %
Ratio 20(S)-PPD/CK Cmax/D (ABCG2 rs3114018 CA): 1.17 (1.94) %
20(S)-PPD AUClast/D (ABCG2 rs6857600 CC): 0.89 (0.83)
20(S)-PPD Cmax/D (ABCG2 rs6857600 CC): 0.03 (0.03)
Ratio 20(S)-PPD/CK AUClast/D (ABCG2 rs6857600 CC): 4.61 (6.81) %
Ratio 20(S)-PPD/CK Cmax/D (ABCG2 rs6857600 CC): 1.26 (1.91) %
20(S)-PPD AUClast/D (ABCG2 rs6857600 TC): 0.65 (0.64)
20(S)-PPD Cmax/D (ABCG2 rs6857600 TC): 0.02 (0.02)
Ratio 20(S)-PPD/CK AUClast/D (ABCG2 rs6857600 TC): 2.91 (3.24) %
Ratio 20(S)-PPD/CK Cmax/D (ABCG2 rs6857600 TC): 0.75 (0.80) %
20(S)-PPD AUClast/D (ABCG2 rs6857600 TT): 0.48 (0.53)
20(S)-PPD Cmax/D (ABCG2 rs6857600 TT): 0.02 (0.02)
Ratio 20(S)-PPD/CK AUClast/D (ABCG2 rs6857600 TT): 4.27 (5.76) %
Ratio 20(S)-PPD/CK Cmax/D (ABCG2 rs6857600 TT): 0.95 (1.30) %
20(S)-PPD AUClast/D (ABCG2 rs12505410 GG): 0.92 (0.62)
20(S)-PPD Cmax/D (ABCG2 rs12505410 GG): 0.03 (0.02)
Ratio 20(S)-PPD/CK AUClast/D (ABCG2 rs12505410 GG): 3.61 (2.83) %
Ratio 20(S)-PPD/CK Cmax/D (ABCG2 rs12505410 GG): 0.90 (0.55) %
20(S)-PPD AUClast/D (ABCG2 rs12505410 GT): 1.00 (0.74)
Ratio 20(S)-PPD/CK AUClast/D (ABCG2 rs12505410 GT): 4.63 (5.21) %
Ratio 20(S)-PPD/CK Cmax/D (ABCG2 rs12505410 GT): 1.36 (2.02) %
20(S)-PPD AUClast/D (ABCG2 rs12505410 TT): 0.63 (0.82)
20(S)-PPD Cmax/D (ABCG2 rs12505410 TT): 0.02 (0.03)
Ratio 20(S)-PPD/CK AUClast/D (ABCG2 rs12505410 TT): 4.03 (7.68) %
Ratio 20(S)-PPD/CK Cmax/D (ABCG2 rs12505410 TT): 0.97 (1.54) %
20(S)-PPD AUClast/D (ABCG2 rs17731799 GG): 0.91 (0.71)
20(S)-PPD Cmax/D (ABCG2 rs17731799 GG): 0.03 (0.02)
Ratio 20(S)-PPD/CK AUClast/D (ABCG2 rs17731799 GG): 4.78 (4.26) %
Ratio 20(S)-PPD/CK Cmax/D (ABCG2 rs17731799 GG): 0.96 (0.87) %
20(S)-PPD AUClast/D (ABCG2 rs17731799 GT): 0.82 (0.77)
20(S)-PPD Cmax/D (ABCG2 rs17731799 GT): 0.03 (0.03)
Ratio 20(S)-PPD/CK AUClast/D (ABCG2 rs17731799 GT): 3.65 (5.14) %
Ratio 20(S)-PPD/CK Cmax/D (ABCG2 rs17731799 GT): 1.28 (2.16) %
20(S)-PPD AUClast/D (ABCG2 rs17731799 TT): 0.80 (0.85)
20(S)-PPD Cmax/D (ABCG2 rs17731799 TT): 0.03 (0.03)
Ratio 20(S)-PPD/CK AUClast/D (ABCG2 rs17731799 TT): 4.76 (7.86) %
Ratio 20(S)-PPD/CK Cmax/D (ABCG2 rs17731799 TT): 1.08 (1.53) %
20(S)-PPD AUClast/D (CFTR rs213950 AG): 0.91 (0.99)
20(S)-PPD Cmax/D (CFTR rs213950 AG): 0.03 (0.04)
Ratio 20(S)-PPD/CK AUClast/D (CFTR rs213950 AG): 4.96 (7.34) %
Ratio 20(S)-PPD/CK Cmax/D (CFTR rs213950 AG): 1.45 (2.26) %
20(S)-PPD AUClast/D (CFTR rs213950 GG): 0.64 (0.54)
20(S)-PPD Cmax/D (CFTR rs213950 GG): 0.02 (0.02)
Ratio 20(S)-PPD/CK AUClast/D (CFTR rs213950 GG): 2.67 (3.18) %
Ratio 20(S)-PPD/CK Cmax/D (CFTR rs213950 GG): 0.64 (0.66) %
20(S)-PPD AUClast/D (CFTR rs213968 CC): 0.64 (0.55)
20(S)-PPD Cmax/D (CFTR rs213968 CC): 0.02 (0.02)
Ratio 20(S)-PPD/CK AUClast/D (CFTR rs213968 CC): 2.81 (3.33) %
Ratio 20(S)-PPD/CK Cmax/D (CFTR rs213968 CC): 0.65 (0.69) %
20(S)-PPD AUClast/D (CFTR rs213968 CT): 0.90 (0.98)
20(S)-PPD Cmax/D (CFTR rs213968 CT): 0.03 (0.04)
Ratio 20(S)-PPD/CK AUClast/D (CFTR rs213968 CT): 4.70 (7.26) %
Ratio 20(S)-PPD/CK Cmax/D (CFTR rs213968 CT): 1.40 (2.23) %
20(S)-PPD AUClast/D (CFTR rs213968 TT): 0.97 (0.49)
20(S)-PPD Cmax/D (CFTR rs213968 TT): 0.04 (0.02)
Ratio 20(S)-PPD/CK AUClast/D (CFTR rs213968 TT): 5.87 (7.37) %
Ratio 20(S)-PPD/CK Cmax/D (CFTR rs213968 TT): 1.40 (1.51) %
20(S)-PPD AUClast/D (CFTR rs213976 GG): 1.12 (0.43)
20(S)-PPD Cmax/D (CFTR rs213976 GG): 0.04 (0.02)
Ratio 20(S)-PPD/CK AUClast/D (CFTR rs213976 GG): 7.39 (8.42) %
Ratio 20(S)-PPD/CK Cmax/D (CFTR rs213976 GG): 1.68 (1.73) %
20(S)-PPD AUClast/D (CFTR rs213976 GT): 0.83 (0.78)
20(S)-PPD Cmax/D (CFTR rs213976 GT): 0.03 (0.03)
Ratio 20(S)-PPD/CK AUClast/D (CFTR rs213976 GT): 4.01 (4.96) %
Ratio 20(S)-PPD/CK Cmax/D (CFTR rs213976 GT): 1.32 (2.08) %
20(S)-PPD AUClast/D (CFTR rs213976 TT): 0.74 (0.87)
20(S)-PPD Cmax/D (CFTR rs213976 TT): 0.02 (0.03)
Ratio 20(S)-PPD/CK AUClast/D (CFTR rs213976 TT): 3.63 (6.72) %
Ratio 20(S)-PPD/CK Cmax/D (CFTR rs213976 TT): 0.81 (1.29) %
20(S)-PPD AUClast/D (CFTR rs1042077 GG): 0.97 (0.49)
20(S)-PPD Cmax/D (CFTR rs1042077 GG): 0.04 (0.02)
Ratio 20(S)-PPD/CK AUClast/D (CFTR rs1042077 GG): 5.87 (7.37) %
Ratio 20(S)-PPD/CK Cmax/D (CFTR rs1042077 GG): 1.40 (1.51) %
20(S)-PPD AUClast/D (CFTR rs1042077 GT): 0.92 (0.99)
20(S)-PPD Cmax/D (CFTR rs1042077 GT): 0.03 (0.04)
Ratio 20(S)-PPD/CK AUClast/D (CFTR rs1042077 GT): 4.85 (7.37) %
Ratio 20(S)-PPD/CK Cmax/D (CFTR rs1042077 GT): 1.44 (2.26) %
20(S)-PPD AUClast/D (CFTR rs1042077 TT): 0.68 (0.55)
20(S)-PPD Cmax/D (CFTR rs1042077 TT): 0.02 (0.02)
Ratio 20(S)-PPD/CK AUClast/D (CFTR rs1042077 TT): 2.95 (3.37) %
Ratio 20(S)-PPD/CK Cmax/D (CFTR rs1042077 TT): 0.68 (0.70) %
20(S)-PPD AUClast/D (CFTR rs2106155 AA): 1.09 (0.41)
20(S)-PPD Cmax/D (CFTR rs2106155 AA): 0.04 (0.02)
Ratio 20(S)-PPD/CK AUClast/D (CFTR rs2106155 AA): 7.22 (7.81) %
Ratio 20(S)-PPD/CK Cmax/D (CFTR rs2106155 AA): 1.67 (1.60) %
20(S)-PPD AUClast/D (CFTR rs2106155 CA): 0.88 (0.82)
20(S)-PPD Cmax/D (CFTR rs2106155 CA): 0.04 (0.03)
Ratio 20(S)-PPD/CK AUClast/D (CFTR rs2106155 CA): 4.03 (5.36) %
Ratio 20(S)-PPD/CK Cmax/D (CFTR rs2106155 CA): 1.39 (2.26) %
SMILES: CC(C)=CCC[C@](C)(O)[C@H]1CC[C@]2(C)[C@@H]1[C@H](O)C[C@@H]1[C@@]3(C)CC[C@H](O)C(C)(C)[C@@H]3CC[C@]12C [20(S)-PPD, 20(S)-protopanaxadiol]
